Only a selection was taken, and hits are over-represented in it overall.
H69AR growth 86K: blocks growth of human H69AR lung tumor cells. viability, % at 10 µM. H69AR lung tumor viability, ATP luminescence, 72 h; hits give low values. 85,000 tested, 6% active. AID 598;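 active means viability at or below 40%; inactive means viability above 40%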;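 further: multidrug resistant small cell line overexpressing MRP-1 efflux transporter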
Fibroblast inh: blocks proliferation of human lung fibroblasts | 85,000 tested, 1.1% active | AID 719 | viability, % at 10 µM | LL 47 human lung fibroblast viability, ATP luminescence; hits give low values;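 active means viability at or below 50% in the single dose screen; inactive means viability above 50%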;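 further: compound exposure lasted 72 h before the ATP readout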
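Test system: LL 47 human lung fibroblasts; Quantity: 1,150 cells/well; Buffer or medium: IMEM plus 15% FBS; Dosing: tenfold compound dosing solution, DMSO at 0.1%; Timing: overnight cell rest, 72 h compound treatment at 37 °C; Detection: ATP-based CellTiter-Glo luminescent readout; Read-out basis: viability percentage against median untreated-cell control; Controls: cell-only wells, no compound.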
bCat KO growth: beta-catenin-lacking colon tumor cell growth suppression. viability, % at 10 µM. 140,000 tested, 1.5% active. HCT116 beta-catenin knockout viability, CellTiter-Glo, 60 h; hits give low values;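 active means viability at or under a set limit, the compound median less 4 SD, cut at about 6% in these data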
HCT116 PTEN-null: growth suppressors of cells with PTEN tumor suppressor deletion | HCT116 PTEN-null viability, CellTiter-Glo, 60 h; hits give low values | viability, % at 10 µM | 140,000 tested, 1.2% active;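 active means viability at or below a set limit, 4 SD under the median of all tested compounds, cut at about 3.7% in these data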;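 further: PTEN knockout HCT116 line with beta catenin targeted HCT116 as companion control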
HUVEC inhibit: inhibitors of human endothelial cell proliferation | AID 648 | 86,000 tested, 1.1% active | viability, % at 10 µM (by protocol) | HUVEC proliferation, CellTiter-Glo luminescence, 72 h; hits give low values;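 active means viability at or below 30%; inactive means viability above 30%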
Each line names hits and unclear results; the compound was inactive in the other large screens.

COc1ccc(-c2nc3ccccc3c(C(=O)Nc3ccc(S(=O)(=O)Nc4cc(C)on4)cc3)c2C)cc1	none (no result: H69AR growth 86K, Fibroblast inh, HUVEC inhibit)
COc1ccccc1NC(=O)N(Cc1ccc2c(c1)OCO2)Cc1nc2ccccc2c(=O)[nH]1	H69AR growth 86K 9.4
COc1ccc(-c2cc(-c3cc(OC)ccc3O)[nH]n2)cc1	H69AR growth 86K 28
CSc1ccc(/C=C/C(=O)c2ccc(NC(C)=O)cc2)cc1	none (no result: H69AR growth 86K, Fibroblast inh, HUVEC inhibit)
COC(=O)C1=C(C)NC(C)=C(C(=O)OC)C1c1ccc2ccccc2n1	none
COc1ccc2cc3cc(C(=O)NCCN4CCN(c5ccccc5F)CC4)oc3nc2c1	none
O=C1c2ccccc2C(=O)C1c1ccc2ccccc2n1	H69AR growth 86K 28
CCc1ccc(NC(=O)C(C)OC(=O)CCC(=O)c2cccs2)cc1 (centres undefined)	none (no result: H69AR growth 86K, Fibroblast inh, HUVEC inhibit)
COCCn1c(-c2ccc(OC(F)(F)C(F)C(F)(F)F)cc2)nc2c1c(=O)[nH]c(=O)n2CC(C)C (centres undefined)	H69AR growth 86K 39
O=C(NC1CCCC1)c1cnn2c(C(F)(F)F)cc(-c3ccco3)nc12	H69AR growth 86K 33
CCOC(=O)C1=C(NC(=O)c2ccc(Br)o2)Nc2ccccc2N=C1	H69AR growth 86K 31
O=C1CC(=C2c3ccccc3-c3ccccc32)C(=O)N1CCN1CCN(c2ccccc2)CC1	none (no result: bCat KO growth, HCT116 PTEN-null)
CCOC(=O)c1c(NC(=O)CN2CCCCC2)sc2c1CCC(C=O)=C2Cl	none (no result: H69AR growth 86K, Fibroblast inh, HUVEC inhibit)
COc1ccc(CCNC(=O)Cn2c(=O)cnc3ccccc32)cc1	H69AR growth 86K 25.4
Nc1nc(SCC(=O)Nc2ccc3c(c2)CCC3)n[nH]1	none (no result: H69AR growth 86K, Fibroblast inh, HUVEC inhibit)
CCC1Oc2ccc(C)cc2N(CC(=O)N(Cc2cccnc2)Cc2ccc(C)o2)C1=O (centres undefined)	none
CCn1c(SCC(=O)OCC(=O)N2c3ccccc3NC(=O)C2(C)C)nnc1-c1ccco1	none
COc1ccc(-c2cc(-c3ccc(OC)c(OC)c3)n[nH]2)c(O)c1	none
CNc1ccc(Br)cc(C(=O)/C=C/c2cccc(OC)c2)c1=O	H69AR growth 86K -0.2, Fibroblast inh 8.8, HUVEC inhibit 22
Nc1nonc1-c1nc2ccccc2n1CC(=O)NC1CCCC1	none
O=S(=O)(c1ccc(S(=O)(=O)N2CCN(C/C=C/c3ccccc3)CC2)cc1)N1CCCC1	H69AR growth 86K 36
CCNc1nc(N)c(C(=O)c2ccc(Cl)s2)s1	H69AR growth 86K 28
CCOc1ccccc1C(=O)Nc1cccc(-c2nnc(-c3ccccc3)o2)c1	H69AR growth 86K 8.7
Cc1c(Br)cc(C(=O)OC2CCN(C)CC2)c(C)c1C	H69AR growth 86K 3.8
COCCCNC(=O)c1cc2c(=O)n3cc(C)ccc3nc2nc1NCC1CCCO1 (centres undefined)	none (no result: H69AR growth 86K, Fibroblast inh, HUVEC inhibit)
COc1ccc(C(C)C)cc1S(=O)(=O)n1cnc(C)c1	H69AR growth 86K 27
CCn1c(C2CC(=O)N(Cc3ccccc3)C2)nc2ccccc21 (centres undefined)	none
O=C(O)c1cn(-c2ccccc2)nc1-c1ccncc1	none
Cc1cc(C)c2nc(C(F)(F)F)c(C#N)c(N)c2c1	H69AR growth 86K 40
CCCN(CCC)CCCNC(=S)Nc1ccc2nc3n(c(=O)c2c1)CCCCC3	none (no result: H69AR growth 86K, Fibroblast inh, HUVEC inhibit)
O=C(CCNc1cc(Cl)cc(Cl)c1)c1ccco1	none
CCOc1cc(C(=O)OCC(=O)Nc2cc(C)on2)cc(OCC)c1OCC	none
COc1cc(OC)nc(-n2ncc(Br)c(Br)c2=O)n1	bCat KO growth 1.6, HCT116 PTEN-null 1.4 (no result: H69AR growth 86K, Fibroblast inh, HUVEC inhibit)
CCOC(=O)CS(=O)(=O)c1nc(-c2ccccc2)cc(C(F)(F)F)n1	H69AR growth 86K 1.6, Fibroblast inh 3.8, HUVEC inhibit 12.2
CCCN1Cc2cccc(C(=O)Nc3ccc(N4CCN(CC)CC4)cc3)c2C1=O	H69AR growth 86K 22 (no result: bCat KO growth, HCT116 PTEN-null)
CCN1CCN(c2ccc(NC(=O)c3cccc(OCc4ccccc4)c3)cc2)CC1	HCT116 PTEN-null 3.5
Fc1ccc(Br)cc1C1C=C(c2cccnc2)Nc2ncnn21 (centres undefined)	H69AR growth 86K 25
Cn1c(C(=O)N2CCCC(C(=O)NCCCSC3CCCCC3)C2)cc2sccc21 (centres undefined)	H69AR growth 86K 29
COc1ccc(Nc2nnc(SCc3cc(=O)n4ccsc4n3)s2)cc1	none
Cn1c(C(=O)N2CCCC(C(=O)NCc3cccs3)C2)cc2sccc21 (centres undefined)	none
CCCCC1CCC(C(=O)NCc2ccc3c(c2)OCO3)CC1 (centres undefined)	none
c1ccc2nc(N3CCOCC3)cnc2c1	none
O=C(c1cc2nc(-c3ccccc3)cc(-c3ccccc3)n2n1)N1CCN(C(=O)c2ccco2)CC1	H69AR growth 86K 25
Cc1ccc(S(=O)(=O)/C(C#N)=C/c2c(N3CCC(C(N)=O)CC3)nc3ccccn3c2=O)cc1	none
O=C(Nc1cccc(C(F)(F)F)c1)c1ccc2nc(-c3ccco3)c(-c3ccco3)nc2c1	H69AR growth 86K 32
Cc1ccc(S(=O)(=O)/C(C#N)=C/c2c(Oc3ccc(Cl)cc3)nc3c(C)cccn3c2=O)cc1	bCat KO growth 2.7, HCT116 PTEN-null 2.0 (no result: H69AR growth 86K, Fibroblast inh, HUVEC inhibit)
COc1cc(NC(=S)NCCN2CCOCC2)cc(OC)c1	none (no result: H69AR growth 86K, Fibroblast inh, HUVEC inhibit)
O=C(Cc1cccs1)Nc1ccc(Cl)cc1	none
CCOC(=O)Cc1c(C)nc2c(C#N)c[nH]n2c1=O	none
CC(C)CNC(=O)c1ccccc1NC(=O)/C=C/c1cccc([N+](=O)[O-])c1	none (no result: H69AR growth 86K, Fibroblast inh, HUVEC inhibit)
CCCS(=O)(=O)c1c(S(=O)(=O)CCC)c2c3ccccc3ccn2c1C(=O)OC	H69AR growth 86K 27
COc1ccc(CNC(=O)C(C#N)c2nc3ccccc3nc2N2CCN(C)CC2)cc1 (centres undefined)	H69AR growth 86K 34, HUVEC inhibit 4.2
